# This is a sample that favours compounds with a hit; in the whole collection about 4.2% have one here.
# M18AAP inhibitor: PfM18AAP enzyme inhibition | recombinant PfM18AAP, H-Glu-NHMec fluorogenic cleavage | inhibition, % at 7.35 µM | 290,000 compounds, 1.2% hits;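 active = inhibition above the campaign mean inhibition over all tested compounds plus 3 SD, cut at about 28% in these data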;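 also: 0% = plate median of test compound wells and 100% = 2 mM ZnCl2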
# GAA850 FXN act: frataxin GAA850 promoter activation | HEK293 lucGAA850 FXN promoter luciferase reporter, 24 h; percent of 10 µM SAHA response | AID 540364 | activation, % at 6 µM | 360,000 compounds, 0.56% hits;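 active = activation above the average of all compounds screened plus 3 SD, cutoff fixed separately per campaign, cut at about 7.5% in these data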;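 also: 0% = DMSO wells and 100% = 10 µM SAHA wells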
# SENP1 inh: inhibitors of human SENP1 SUMO protease catalytic domain | Q9P0U3 | recombinant SENP1 catalytic domain, CyPet-SUMO1-YPet FRET cleavage | inhibition, % at 10 µM | 360,000 compounds, 0.21% hits | AID 624204;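 active = inhibition at least 30% at 10 µM, raw YFP signal under a set limit, fluorescence ratio 0.5 to 1.5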;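 also: 0% = enzyme with DMSO and 100% = no enzyme wells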
# Target sequence (Q9P0U3 419-644 limits assumed): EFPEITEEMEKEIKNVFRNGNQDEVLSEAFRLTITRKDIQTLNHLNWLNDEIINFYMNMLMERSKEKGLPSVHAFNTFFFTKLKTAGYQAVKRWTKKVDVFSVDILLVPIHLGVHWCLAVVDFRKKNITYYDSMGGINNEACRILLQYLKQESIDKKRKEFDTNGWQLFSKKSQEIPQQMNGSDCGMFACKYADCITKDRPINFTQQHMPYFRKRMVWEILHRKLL
#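 Controls: no-enzyme wells low, DMSO-plus-enzyme wells high control. Test system: human recombinant His6-tagged SENP1 catalytic domain enzyme. Reagent: SFCypet-SUMO1-SFYpet FRET protein substrate, 25 nM final. Doses: one dose per compound, 10 µM, 0.5% DMSO. Detection: FRET, CFP and YFP emission. Timing: 50 min reaction at room temperature.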
# HDAC3 inhib: human HDAC3 inhibition | AID 2718 | O15379 | 320,000 compounds, 0.15% hits | inhibition, % at 8.3 µM | recombinant HDAC3, fluorogenic peptide/trypsin coupled, fluorescence; in the data active = inhibition above about 26%, passing the limit was not always enough; inconclusive = no clear call, values can overlap the other calls
# Target sequence (O15379 whole entry, looked up): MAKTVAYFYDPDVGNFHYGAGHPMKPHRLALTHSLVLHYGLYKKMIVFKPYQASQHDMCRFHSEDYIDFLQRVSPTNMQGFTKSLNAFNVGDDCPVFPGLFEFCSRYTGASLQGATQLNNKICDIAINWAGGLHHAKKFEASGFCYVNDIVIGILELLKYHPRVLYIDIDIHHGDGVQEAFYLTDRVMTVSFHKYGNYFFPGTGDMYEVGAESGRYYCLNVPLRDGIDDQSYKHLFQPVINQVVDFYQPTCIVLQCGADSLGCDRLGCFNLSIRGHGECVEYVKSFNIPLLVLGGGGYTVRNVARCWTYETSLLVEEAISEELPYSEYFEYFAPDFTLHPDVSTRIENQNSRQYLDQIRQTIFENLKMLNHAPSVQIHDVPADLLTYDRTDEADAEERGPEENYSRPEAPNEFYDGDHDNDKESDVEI
# CTSL1 counter: cathepsin L1 inhibition, PFM18AAP counter-screen; inhibition, % at 5.96 µM; recombinant F. hepatica cathepsin L1, Z-Leu-Arg-MCA fluorescence; AID 1906; 300,000 compounds, 0.49% hits;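 active = inhibition above the mean of all tested compounds plus 3 SD, set per screening campaign, cut at about 17% in these data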;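 also: 0% = plate median of test compound wells and 100% = 1 µM Z-Phe-Ala-diazomethylketone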
# AHR act: activates the human aryl hydrocarbon receptor | 320,000 compounds, 2.5% hits | activation, % at 5 µM | P35869 | AHR-responsive luciferase reporter cells, luminescence; in the data active = activation above about 47%;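 also: 0% = vehicle wells and 100% = reference agonist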
# An asterisk follows results filed as active; ? = inconclusive; . = no result given.
SMILES,M18AAP inhibitor,GAA850 FXN act,SENP1 inh,HDAC3 inhib,CTSL1 counter,AHR act
COc1cc(OC)c(C(=O)NC2CCCc3ccccc32)cc1OC (centres undefined),0.3,0.8,0.4,2.4,1.0,1.1
Cc1ccc(C(=O)/C=C/c2ccc(-c3ccc(C)cc3)o2)cc1,-7.8,3.9,-26.2,2.8,27.8*,3.7
O=C1CNC(=S)N1CCc1ccc(O)c(O)c1,69.2*,-0.5,4.0,-10.2,1.6,4.2
Cc1cccnc1CNC(=O)C1CCC(=O)N(CCc2cccc(F)c2)C1 (centres undefined),-4.2,-0.7,-0.6,-4.3,-6.2,0.5
COc1ccc(/C=C/C(=O)O)cc1S(=O)(=O)NCc1ccccc1,4.2,2.4,-0.5,-3.5,0.1,0.6
O=C(Nc1ccc(Cl)c(Cl)c1)c1cccnc1,-0.3,3.7,2.2,4.7,2.1,71.4*
COc1cc(/C=C(/C#N)c2nc3ccccc3[nH]2)ccc1OC(=O)c1ccco1,-8.1,4.0,-18.2,.,1.9,60.1*
CS(=O)(=O)N(CC(=O)O)c1cc(C(F)(F)F)ccc1Cl,.,-0.5,2.2,2.4,7.2,-0.5
CC(=O)N(C(C)=O)c1ncnc2c1c(-c1ccc(Cl)cc1)nn2C(C)(C)C,3.7,2.9,-2.0,-15.0,5.7,1.1
CC1(C(=O)NS(=O)(=O)c2ccc(Cl)cc2)CCN1C(=O)c1cccc(F)c1 (centres undefined),.,-0.1,0.0,.,.,.
CC(OC(=O)c1ccc([N+](=O)[O-])s1)C(=O)Nc1ncc(Cl)cc1Cl (centres undefined),-12.8,0.2,1.0,-1.3,27.1*,2.8
COCc1cc(CN2CCN(CCc3ccccc3)C(CCO)C2)ccc1OC (centres undefined),-5.8,0.7,0.4,7.1,-0.7,0.4
CC1C(=O)N(Cc2cn(CCC3OCCCO3)nn2)CCS(=O)(=O)N1Cc1ccc(-c2ccc(Cl)nc2)cc1 (centres undefined),.,0.7,-0.8,.,.,.
Nc1cc(Nc2ccc(Br)cc2)nc(N)n1,-6.5,4.9,-110.2,0.8,0.0,61.9*
COc1ccc(-c2[nH]c(-c3ccc(SC)cc3)nc2SCC(=O)Nc2nccs2)cc1,-2.9,-1.0,4.1,1.4,2.1,52.4*
Cc1cc(C)cc(C(O)c2ncc(-c3ccccc3C)[nH]2)c1 (centres undefined),.,-0.1,-3.0,.,.,.
CC(OC(=O)/C(C#N)=C/c1ccc(N(C)C)cc1)C(=O)N(C)Cc1ccccc1 (centres undefined),5.3,3.5,-29.9,1.3,3.6,2.3
C/C(=N\Nc1ccc(F)cc1F)c1ccc(Br)s1,-10.4,-0.9,-2.0,5.3,1.0,54.4*
Cc1ccc2c(c1)oc(=O)n2CC(=O)c1ccccc1,-1.3,0.4,0.2,-1.9,-2.1,8.4
CCCNC(=O)C1(C)CCCN(CCOc2ccccc2)C1 (centres undefined),.,-1.4,0.4,.,.,.
CCCC(=O)Oc1ccc(C2NC(=O)c3ccccc3O2)cc1 (centres undefined),2.5,0.9,0.6,6.0,-1.1,56.4*
CCOC(=O)CN1NC2(CCCCCCC2)NC1=S,14.3,0.8,-1.0,-0.3,13.8,2.6
COc1cccc(C(=O)c2cc3cc(Cl)ccc3[nH]2)c1,-5.8,2.5,2.3,4.2,-3.8,16.0
COc1ccc(C/C(C)=N/Nc2nc(C)cc(=O)[nH]2)cc1,30.8*,0.4,2.1,-6.4,0.2,14.0
COc1cccc2c1C(=O)c1c(O)c3c(c(O)c1C2=O)C[C@](O)(C(C)=O)C[C@H]3O[C@@H]1C[C@@H](N)[C@@H](O)[C@@H](C)O1,.,-11.9,105.8,10.3,-0.9,64.5*
SMILES,M18AAP inhibitor,GAA850 FXN act,SENP1 inh,HDAC3 inhib,CTSL1 counter,AHR act
Cc1ccc(C)c(NC(=O)CN2C(=O)NC(CCc3ccccc3)C2=O)c1 (centres undefined),.,-0.4,-2.0,2.8,.,0.6
COc1ccc(OC)c(Nc2nc(-c3sc(NC(=O)c4ccccc4)nc3C)cs2)c1,-3.9,.,.,3.9,-1.0,54.5*
Cc1cccc[n+]1CC(=O)/C=C1\N(C)c2ccccc2C1(C)C,-1.5,1.2,-0.6,7.6,2.1,-2.0
Cc1cc(C)nc(NS(=O)(=O)c2ccc(NC(=O)CSc3ncn[nH]3)cc2)n1,19.7,-1.4,-2.5,-2.0,-2.9,2.0
COC(=O)c1cnc(NNS(=O)(=O)c2ccc(Cl)cc2)nc1C(F)(F)F,28.6*,-0.3,2.0,3.4,2.0,-3.6
O=C(NC1(O)C(=O)c2ccccc2C1=O)c1c(Cl)cccc1Cl,4.2,0.2,2.6,-5.4,53.8*,1.8
COc1ccc(-c2cc3c(=O)n(CC(=O)NCCCN4CCC(Cc5ccccc5)CC4)ncn3n2)cc1,9.3,3.9,1.8,-0.5,19.6*,-1.4
Cc1ccc(O)c(N=NC2=C(O)CC(C)(C)CC2=O)c1,12.6,-1.2,22.2,0.8,6.4,37.9
COc1ccc2nc(NC(=O)Nc3cccc4ccccc34)sc2c1,-3.5,2.8,-3.0,0.2,2.7,64.5*
Cc1ccc(C2CC(=O)N3CN(Cc4ccco4)CSC3=C2C#N)cc1 (centres undefined),30.9*,-0.7,-6.7,?,2.0,-1.3
O=C(NCC[C@@H]1CC[C@@H](NC(=O)c2cnccn2)[C@@H](CO)O1)c1ccc2c(c1)OCO2,.,.,1.7,.,.,.
COc1ccc2[nH]cc(/C=C/C(=O)c3ccccc3)c2c1,-0.4,3.0,-31.7,0.9,3.1,5.6
CCOC(=O)[C@H]1[C@H]2COc3ccccc3[C@@H]2N2C(=O)CN(CC3CCCO3)C(=O)[C@@]12C (some centres undefined),.,0.5,0.5,1.1,.,1.1
CCCNC(=O)C(=O)Nc1ccc(N(C)C)cc1,-0.5,1.8,1.6,0.0,5.7,67.6*
Cc1ccc(C(=O)Nc2cc(Cl)ccc2OC(=O)c2ccc(C)cc2)cc1,-1.1,.,.,0.9,8.3,53.1*
COc1ccc(-c2cc(=O)c3ccccc3s2)cc1,7.0,4.7,2.3,11.7,1.4,94.1*
CCCCn1c(=O)[nH]c(=O)c2c1nc(-c1ccccc1OC(F)F)n2C,0.8,-0.2,-1.6,1.0,0.8,1.1
Cc1ccc(NC(=O)CSc2n[nH]c(-c3cccnc3)n2)cc1Cl,0.0,0.7,1.7,-2.7,3.1,4.8
CCOC(=O)c1ccc(N=Cc2nc3ccccc3n2C)cc1,1.2,-2.7,0.4,-0.9,0.9,17.1
Cc1cccc(-n2c(CCn3nc(C)c([N+](=O)[O-])c3C)n[nH]c2=S)c1,18.0,3.8,0.4,11.9,3.0,0.3
Cc1cccc(NC(=O)c2ccccc2NC(=O)c2ccco2)c1,-8.5,0.3,0.1,-2.2,3.2,45.9
CCOc1ccc2nc(NC(=O)CCn3cccc3)sc2c1,-2.4,0.9,-0.3,0.2,-1.6,58.9*
CN(C(=O)COc1ccc(S(=O)(=O)N2CCOCC2)cc1[N+](=O)[O-])C1CCS(=O)(=O)C1 (centres undefined),-6.9,0.5,3.5,-2.0,-0.1,-1.2
O=C(/C=C/c1cccs1)N1CCc2ccccc21,-1.6,3.0,1.2,4.5,3.7,54.1*
Cc1cc(C)n(-c2nc3ccccc3n3nnnc23)n1,-3.1,0.3,-3.0,9.0,-1.0,12.4

# Assay outcomes (PubChem BioAssay)
